The values that follow come from ChEMBL document CHEMBL1124260, “Synthesis and antitumor activity of quaternary ellipticine glycosides, a series of novel and highly active antitumor agents” (1988).

Where “and” joins values, the source holds several entries; their conditions need not be identical. Identical values can stand only once.

As a reminder, the ILS is how much longer treated animals lived than controls.

Test [1] relates to Mus musculus. The test is described as follows: Inhibition of sc implanted syngeneic colon 38 carcinoma by ip administration at 20 mg/kg was on 1, 3, 5, 7, 9 days measured as inhibition ratio. The note with it: route subcutaneous. The class given is functional. The method in brief: (§1)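 Tumor homogenate (70 mg) implanted into the axillary region of female BDF1 mice. Drug dissolved in 0.9% NaCl and diluted with saline just before use, then given ip on days 1, 3, 5, 7 and 9. Tumor length and width were measured by caliper on day 20 after inoculation and converted to estimated weight. Result reported as treated vs control tumor weight, T/C %.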

Test [2] has as its system Mus musculus. The test can be described thus: Effect on ip implanted sarcoma 180 by ip administration for 5 days at 10 mg/kg was measured as increase in mean life span. The class given is functional. The note with it: Sarcoma-180, ip, 120 h, route intraperitoneal. The method in brief:
(§2)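 Saline-dissolved drug was dosed ip daily for 5 consecutive days starting 24 h later. Readout was ILS % (mean survival time of treated vs control) over an 80-day observation.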

For test [3], the system named is Mus musculus. The test is described as follows: Antitumor activity against ip implanted L1210 leukemia in mouse after ip administration of 20 mg/kg for 5 days expressed as increase in mean life span. In kind it is functional. The conditions noted are these: 120 h, route intraperitoneal. The method in brief:
(§3)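 Drug was dissolved in 0.9% NaCl, diluted just before use and given ip once daily for 5 consecutive days, starting 24 h after transplant. ILS % = mean survival time of treated vs control mice, observed for 80 days.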

For test [4], the system named is Mus musculus. The test can be described thus: Effect on ip implanted EAC by ip administration at 20 mg/kg was for 5 days measured as increase in mean life span. The class given is functional. The conditions noted are these: 120 h, route intraperitoneal. The method in brief: (§4)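 Drug in 0.9% NaCl was given ip for 5 consecutive days from 24 h after inoculation. ILS % came from treated vs control mean survival time, followed for 80 days.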

In test [5] the test system is Mus musculus. The test can be described thus: Number of survivors out of 6 ip-iv implanted L1210 leukemia mouse tested after 80 days at 30 mg/kg. The class given is functional. The method in brief: (§5)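 Female BDF1 mice bearing ip-implanted leukemia: 10^5 cells for L1210, 10^6 cells for P388. Drug dissolved in saline, given iv for 5 consecutive days beginning 24 h post-implant. Six mice per dose. Survivors scored at 80 days; ILS % from mean survival time relative to controls.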

The subject of test [6] is Mus musculus. The test can be described thus: Effect on ip implanted EAC by ip administration for 5 days at 5 mg/kg was measured as increase in mean life span. In kind it is functional. The conditions noted are these: 120 h, route intraperitoneal. The method in brief:
as §4

Test [7] deals with Mus musculus. The test can be described thus: Number of survivors out of 6 ip implanted L1210 leukemia mouse, tested after 80 days at 30 mg/kg. The class given is functional. The conditions noted are these: route intraperitoneal. The method in brief: (§6)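 Female BDF1 mice implanted ip with ascitic fluid holding 10^5 L1210 cells. Saline-dissolved drug given ip daily on days 1-5, starting 24 h after implant. Six mice per dose group, followed 80 days. Survivors/total counted at day 80; ILS % from mean survival time vs controls.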

For test [8], the system named is Mus musculus. The test can be described thus: Number of survivors out of 6 ip-ip implanted EAC leukemia mouse tested after 80 days at 40 mg/kg. The class given is functional. The method in brief: (§7)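 Drug dissolved and diluted in saline just before use, given ip for 5 consecutive days starting 24 h after implant. Six mice per dose. Survivors counted at 80 days; ILS % taken from mean survival time of treated vs control mice.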

The test system of test [9] is Mus musculus. The test can be described thus: Effect on ip implanted sarcoma 180 by ip administration for 5 days at 20 mg/kg was measured as increase in mean life span. In kind it is functional. The conditions noted are these: Sarcoma-180, ip, 120 h, route intraperitoneal. The method in brief: as §2
Test [10] has as its system Mus musculus. The test can be described thus: Effect on ip implanted syngeneic B16 melanoma by ip administration for 9 days at 2.5 mg/kg was measured as increase in mean life span. The conditions noted are these: 216 h.
The subject of test [11] is Mus musculus. The test can be described thus: Number of survivors out of 6 ip implanted EAC leukemia mouse tested after 80 days at 10 mg/kg. In kind it is functional. The conditions noted are these: route intraperitoneal. The method in brief:
as §7

The subject of test [12] is Mus musculus. The test is described as follows: Number of survivors out of 6 ip-iv implanted P388 leukemia mouse tested after 80 days at 20 mg/kg. In kind it is functional. The method in brief:
as §5

In test [13] the test system is Mus musculus. The test is described as follows: Antitumor activity against iv implanted L1210 leukemia in mouse after ip administration of 20 mg/kg for 5 days expressed as increase in mean life span. The class given is functional.
The subject of test [14] is Mus musculus. The test can be described thus: Inhibition of sc implanted syngeneic colon 38 carcinoma by ip administration at 30 mg/kg was on 1, 3, 5, 7, 9 days measured as inhibition ratio. In kind it is functional. The conditions noted are these: route subcutaneous. The method in brief:
as §1

The test system of test [15] is Mus musculus. The test can be described thus: Number of survivors out of 6 ip-ip implanted L1210 leukemia mouse tested after 80 days at 40 mg/kg. In kind it is functional. The method in brief:
as §6

Test [16] relates to Mus musculus. The test is described as follows: Effect on ip implanted syngeneic B16 melanoma by ip administration for 9 days at 10 mg/kg was measured as increase in mean life span. The note with it: 216 h.
Test [17] relates to Mus musculus. The test can be described thus: Number of survivors out of 6 ip-ip implanted L1210 leukemia mouse tested after 80 days at 20 mg/kg. In kind it is functional. The method in brief: as §6
The subject of test [18] is Mus musculus. The test is described as follows: Inhibition of sc implanted syngeneic colon 38 carcinoma by ip administration at 40 mg/kg was on 1, 3, 5, 7, 9 days measured as inhibition ratio. In kind it is functional. The note with it: route subcutaneous. The method in brief: as §1
For test [19], the system named is Mus musculus. The test can be described thus: Effect on ip implanted syngeneic B16 melanoma by ip administration for 9 days at 5 mg/kg was measured as increase in mean life span. The conditions noted are these: 216 h.
Test [20] concerns Mus musculus. The test can be described thus: Antitumor activity against ip implanted L1210 leukemia in mouse after ip administration of 5 mg/kg for 5 days expressed as increase in mean life span. The class given is functional. The note with it: Mus musculus, L1210, ip, 120 h, route intraperitoneal. The method in brief:
as §3

Test [21] concerns Mus musculus. The test is described as follows: Antitumor activity against ip implanted L1210 leukemia in mouse after iv administration of 30 mg/kg for 5 days expressed as increase in mean life span. The conditions noted are these: 120 h.

As for `Cc1c2cc[n+]([C@@H]3OC[C@H](O)[C@H](O)[C@H]3O)cc2c(C)c2c1[nH]c1ccc(O)cc12.[Br-]`, the “T/C @ 20mg/kg” value in test [1] came to 66%. The ILS at 10 mg/kg was determined as 117% in test [2] and 46% in test [16]. Besides, the increase in lifespan (ILS) at 20 mg/kg is above 251% in [3], above 338% in test [4] and 282% in test [9]. Moreover, the Cures in test [5] is 2; in [7], 5; in test [12], 2; in test [15] it was 4; in [17] it was 1. The increase in lifespan (ILS) at 5 mg/kg in test [6] was determined as 95%; in test [19], 44%; in test [20], 57%. Further, the “Cures@ 40mg/kg” value in [8] came to 5. This compound came in with an increase in lifespan (ILS) at 2.5 mg/kg in test [10] of 38%. Moreover, in test [11], the “Cures@ 10mg/kg” value is reported as 1. In test [13], the ILS is 198% and >549%. In test [14], the “T/C @ 30mg/kg” value was found to be 59%. In addition, the “T/C @ 40mg/kg” value in test [18] amounted to 7%. The compound further yielded an ILS at 30 mg/kg in test [21] above 344%.
